Series [1] has as its system SARS-CoV-2 BetaCoV/Germany/BavPat1/2020. It is filed as cell-based.
The test system of series [2] is human pneumocyte-like cells. Description: Pneumocyte-like cell MTT viability assay. The format is cell-based. Particulars: 10 μM, 48 h, uninfected. In short, it runs like this:
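Human pneumocyte-like cells derived from H9 embryonic stem cells, used on day nine of differentiation. An uninfected duplicate set received the same drug concentrations as the antiviral set. After 48 h at 37 °C, viability was read by MTT assay. Viability was expressed as a percentage of the DMSO control, in triplicate.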
Background: Tetrazolium assays rely on reduction of a dye to a coloured formazan, in cell work by metabolically active cells.

Series [3] concerns SARS-CoV-2 BetaCoV/Germany/BavPat1/2020. It is filed as cell-based. Particulars: effect only at 10 μM, less potent than Apra S4.
Series [4] relates to VSV-G protein pseudotyped particles. The format is cell-based, vesicular stomatitis virus.
Series [5] deals with SARS-CoV-1 S pseudotyped particles. The format is cell-based.
The subject of series [6] is SARS-CoV-2 S pseudotyped particles. The format is cell-based.
The subject of the next series is SARS-CoV-2. To be noted: COVID-19 patients; cited from earlier work.
For a further series, the system named is HeLa-hACE2. Particulars: HeLa-hACE2, conditions of the antiviral assay, 16 h.
Series [7] deals with SARS-CoV-2 BetaCoV/Germany/BavPat1/2020. Description: Time-of-addition assay in Vero CCL81, plaque assay. The format is cell-based.
The test system of a further series is ACE2. The series can be described thus: ACE2 immunoblot analysis in Vero E6. Particulars: Vero E6, after 24 h. The format is cell-based, monkey.
Series [8] deals with ocular angiogenic disease models. To be noted: 0.25 mg/kg; cited from earlier work.
Another series has as its system SARS-CoV-2 USA-WA1/2020. It is filed as cell-based.
In series [9] the test system is SARS-CoV-2 nucleoprotein and spike protein. It is filed as cell-based.
Series [10] has as its system SARS-CoV-2 negative-stranded viral RNA. The series can be described thus: In vitro transcribed viral RNA replication assay, negative-stranded RNA RT-qPCR. It is filed as cell-based.
For another series, the system named is SARS-CoV-2 dsRNA. The format is cell-based.
The next series concerns Vero E6. Particulars: Vero E6, conditions of the antiviral assay, 16 h.
Series [11] concerns SARS-CoV-2 BetaCoV/Germany/BavPat1/2020. The format is cell-based. This is another data set of the same source.
The subject of the next series is Vero CCL81 cells. To be noted: 1 μM, 18 h.

In the case of `CCC(CC)COC(=O)[C@H](C)N[P@](=O)(OC[C@H]1O[C@@](C#N)(c2ccc3c(N)ncnn23)[C@H](O)[C@@H]1O)Oc1ccccc1` [remdesivir, reference compound], the SARS-CoV-2 multicycle growth result in [1] is listed as “less potent”. Moreover, in series [2], the “cytotoxicity in pneumocyte-like cells” value was “No cytotoxicity”.

On to `CC1(C)C(N(O)C(=O)Nc2ccc(Cl)cc2)N(c2ccc(Cl)cc2)C(=O)N1CC(=O)N/N=C/C=C/c1ccc([N+](=O)[O-])o1` (stereo not drawn) [Eeyarestatin I, eeyarestatin I], for which the SARS-CoV-2 growth entry in series [3] is “inhibited SARS-CoV-2 in a dose-dependent manner”.

Regarding `Cc1cccc(/C=N/Nc2cc(N3CCOCC3)nc(OCCc3ccccn3)n2)c1` [Apilimod, apilimod, reference compound], in series [4], the VSV-G-mediated entry result is “None of the compounds impacted”. Besides, the “viral entry of SARS-CoV-1 S pseudotyped particles (luciferase)” value in [5] is on record as “inhibited viral entry”. In addition, the “cytotoxic effect (WST-8)” value in the series on Vero E6 cells was “No cytotoxic effect was observed”. Besides, the “viral entry of SARS-CoV-2 S pseudotyped particles (luciferase)” value in series [6] is “inhibited viral entry”.

As to `CC(C)C(=O)OC[C@H]1O[C@@H](n2ccc(NO)nc2=O)[C@H](O)[C@@H]1O` [molnupiravir], in the series with SARS-CoV-2, the “reduction of the rate of hospitalizations and death” value is on record as 30%.

Turning to `CC[C@H](C)[C@H]1C(=O)N2CCC[C@H]2C(=O)O[C@H](C(C)(C)C)C[C@@H](C)C[C@H](O)[C@H](C)C2=N[C@@H](CCC(=O)N[C@@H](Cc3ccc(OC)cc3)C(=O)N(C)[C@@H](C)C(=O)N1C)CS2` [Apra S4, apratoxin S4], the cytotoxicity result in the series with HeLa-hACE2 was “Cytotoxicity was not observed”. Further, the “antiviral activity by time of addition” value in series [7] is “did not lose its antiviral activity even if added 2 h after infection”. In addition, the “concentration giving decreased ACE2 protein levels” value in the series with ACE2 was not below 1 µM. Also, the VSV-G-mediated entry entry in series [4] is on record as “None of the compounds impacted”. Also, in [8], the “efficacy in ocular angiogenic disease models in vivo” value is “exquisite efficacy” and the “toxicity in ocular angiogenic disease models in vivo” value is on record as “without toxicity or histological abnormalities”. The “viral entry of SARS-CoV-1 S pseudotyped particles (luciferase)” value in series [5] was “slightly enhanced infection”. Also, the “viral replication in human pneumocyte-like cells” value in the series on SARS-CoV-2 USA-WA1/2020 is given as “significantly decreased viral replication”. Besides, in series [1], the SARS-CoV-2 multicycle growth result is given as “strongly reduced”. For the same compound, the virus titers in series [1] ([…], below limit of detection) is listed as less than 100 PFU/mL. In [9], the “nucleoprotein signal intensity in infected cells” value was “increased”; the “number of infected cells (N or S positive)” value was “significantly reduced number of infected cells”; the “spike protein staining intensity in infected cells” value is “significantly reduced”; the “viral protein expression at the cell surface (nucleoprotein and spike)” value is given as “inhibitory effect of Apra S4 was even more pronounced”. In addition, the “negative-strand viral RNA” value in [10] is on record as “reduced the negative-strand RNA”. In addition, the “cytotoxic effect (WST-8)” value in the series on Vero E6 cells was “No cytotoxic effect was observed”. Moreover, the “cytotoxicity in pneumocyte-like cells” value in series [2] was “No cytotoxicity”. In the series on SARS-CoV-2 dsRNA, the “dsRNA intermediates in infected cells” value was “strongly reduced”. Besides, the cytotoxicity entry in the series on Vero E6 is “Cytotoxicity was not observed”. Also, the “reduction in infectious virus titers in the supernatant” value in series [11] is reported as “more than 100 fold”. The “viral entry of SARS-CoV-2 S pseudotyped particles (luciferase)” value in [6] is listed as “slightly enhanced infection”. The “cytotoxic effects (CellTiter-Glo)” value in the series with Vero CCL81 cells is given as “not due to cytotoxic effects”.
